The source of these data is ChEMBL document CHEMBL3112405, “A-ring modified betulinic acid derivatives as potent cancer preventive agents” (Bioorg Med Chem Lett, 2014).

Test [1] concerns Raji. As to the kind of experiment: Chemopreventive activity in human Raji cells assessed as inhibition of TPA-induced EBV-early antigen activation by measuring EBV-EA positive cells at 1000 molar ratio/20 ng/ml of TPA after 48 hrs by immunofluorescence analysis relative to control. It counts as cell-based. The arrangement: scale not given: the % may be the effect or the level left. To be noted: human gammaherpesvirus 4. Summed up:
(§1)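 Raji cells (EBV genome-carrying, Burkitt's lymphoma-derived, virus non-producer), grown in RPMI-1640 with 10% FBS. Cells were incubated 48 h at 37 °C with n-butyric acid (4 mM), TPA ([…] = 20 ng, in DMSO) and test compound in DMSO at 10–1000 mol ratio/TPA. EBV-EA-positive cells were detected by indirect immunofluorescence using NPC patient serum, with at least 500 cells counted. Triplicates were run, expressed relative to the butyrate+TPA control (100%). Viability was checked by Trypan blue.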

The species named for test [2] is Mus musculus. As to the kind of experiment: Inhibition of DMBA-TPA-induced carcinogenesis in mouse skin assessed as reduction of number of papilloma at 85 nmol after 11 weeks relative to control. It is filed as functional. The arrangement: scale not given: the % may be the effect or the level left. Summed up: (§2)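 Two-stage mouse skin model. Initiation used DMBA (390 nmol). Promotion used TPA (1.7 nmol) twice weekly, starting 1 week after initiation. Test compound (85 nmol) was given with TPA. Papilloma incidence (% of mice bearing papillomas) and average papillomas per mouse were monitored over 20 weeks against a TPA-alone control.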

The subject of test [3] is Raji. Put plainly: Chemopreventive activity in human Raji cells assessed as inhibition of TPA-induced EBV-early antigen activation by measuring EBV-EA positive cells at 100 molar ratio/20 ng/ml of TPA after 48 hrs by immunofluorescence analysis. The arrangement: scale not given: the % may be the effect or the level left. Conditions: human gammaherpesvirus 4. It is filed as cell-based. Summed up: as §1

Test [4] concerns Raji. Put plainly: Chemopreventive activity in human Raji cells assessed as inhibition of TPA-induced EBV-early antigen activation by measuring EBV-EA positive cells at 500 molar ratio/20 ng/ml of TPA after 48 hrs by immunofluorescence analysis. It counts as cell-based. The arrangement: scale not given: the % may be the effect or the level left. Conditions: human gammaherpesvirus 4. The gist of the method: as §1

Test [5] is filed under the species Mus musculus. Put plainly: Inhibition of DMBA-TPA-induced carcinogenesis in mouse skin assessed as reduction of number of papilloma at 85 nmol after 8 weeks relative to control. The arrangement: scale not given: the % may be the effect or the level left. It is filed as functional. The gist of the method:
as §2

In test [6] the test system is Raji. Put plainly: Chemopreventive activity in human Raji cells assessed as inhibition of TPA-induced EBV-early antigen activation by measuring EBV-EA positive cells at 10 molar ratio/20 ng/ml of TPA after 48 hrs by immunofluorescence analysis. The arrangement: scale not given: the % may be the effect or the level left. It counts as cell-based. Conditions: human gammaherpesvirus 4. Summed up:
(§3)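 Raji cells (EBV genome-carrying, virus non-producer; cultured in RPMI-1640 with 10% FBS) incubated 48 h at 37 °C with n-butyric acid (4 mM), TPA ([…] = 20 ng) and test compounds in DMSO. EBV-EA positive cells were detected by indirect immunofluorescence with NPC patient serum, counting ≥500 cells, triplicate. Results were expressed relative to the butyric acid+TPA control (100%). Viability was checked by Trypan blue.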

Test [7] in a line: Chemopreventive activity in human Raji cells assessed as molar ratio of compound required to inhibit 50% of control of inhibition of TPA-induced EBV-early antigen activation after 48 hrs by immunofluorescence analysis. It counts as cell-based, human gammaherpesvirus 4. Summed up:
as §3

With `C=C(C)[C@@H]1CC[C@]2(C)[C@H](CC[C@@H]3[C@H]4[C@H](C(C)C)CC[C@]4(C(=O)O)CC[C@]32C)[C@@]1(C)CCC(=O)O`, the Activity is 0% in the test on Raji [1]; 10% in the test listed under Mus musculus [2]; 65.1% in the test with Raji [3]; 26.6% in the test with Raji [4]; 0% in the test listed under Mus musculus [5]; 91.6% in the test with Raji [6]. In addition, the IC50 in test [7] is 295 molar ratio.
For `C=C(C)[C@@H]1CC[C@]2(C)[C@H](CC[C@@H]3[C@H]4[C@H](C(C)C)CC[C@]4(C(=O)NCCCCCCCNC(C)=O)CC[C@]32C)[C@@]1(C)CCC(=O)O`, the Activity was determined as 6.7% in the test with Raji [1], 76.3% in the test with Raji [3], 50.2% with Raji [4] and 100% with Raji [6]. Moreover, the IC50 in test [7] worked out at 460 molar ratio.
`COc1cc(/C=C/C(=O)CC(=O)/C=C/c2ccc(O)c(OC)c2)ccc1O` [CURCUMIN]: the Activity came out at 0% with Raji [1], 81.7% in the test with Raji [3], 22.8% in the test with Raji [4] and 100% with Raji [6]. Further, the IC50 in test [7] is on record as 341 molar ratio.
With `COC(=O)CC[C@]1(C)[C@H]2CC[C@@H]3[C@H]4[C@H](C(C)C)CC[C@]4(C(=O)O)CC[C@@]3(C)[C@]2(C)CC[C@H]1C(C)COC(=O)CC(C)(C)C(=O)O` (stereo partly drawn), the Activity stood at 3.7% with Raji [1], 71.3% in the test with Raji [3], 36.4% with Raji [4] and 100% in the test on Raji [6]. Moreover, the IC50 in test [7] is on record as 386 molar ratio.
In the case of `C=C(C)[C@@H]1CC[C@]2(C(=O)O)CC[C@]3(C)[C@H](CC[C@@H]4[C@@]5(C)CC[C@H](OC(=O)CC(C)(C)C(=O)O)C(C)(C)[C@@H]5CC[C@]43C)[C@@H]12` [BEVIRIMAT], the Activity with Raji [1] was 6.1%; with Raji [3], 74.2%; in the test on Raji [4], 36.1%. Also, the IC50 in test [7] is reported as 396 molar ratio.
With `COC(=O)CC[C@]1(C)[C@H]2CC[C@@H]3[C@H]4[C@H](C(C)C)CC[C@]4(C(=O)O)CC[C@@]3(C)[C@]2(C)CC[C@H]1C(C)COC(C)=O` (stereo partly drawn), the Activity in the test with Raji [1] came to 0%; in the test with Raji [3], 68.8%; with Raji [4], 33.8%; with Raji [6], 98.2%. In addition, the IC50 in test [7] amounted to 335 molar ratio.
For `CC(=O)NCCCCCCCNC(=O)[C@]12CC[C@@H](C(C)C)[C@@H]1[C@H]1CC[C@@H]3[C@@](C)(CCC(=O)O)[C@H](C(C)COC(=O)CC(C)(C)C(=O)O)CC[C@@]3(C)[C@]1(C)CC2` (stereo partly drawn) the same measures were 11.3%, 81.3%, 57.2%, 100% and 501 molar ratio.
In the case of `COC(=O)CC[C@]1(C)[C@H]2CC[C@@H]3[C@H]4[C@H](C(C)C)CC[C@]4(C(=O)O)CC[C@@]3(C)[C@]2(C)CC[C@H]1C(C)CO` (stereo partly drawn), the Activity with Raji [1] stood at 0%; in the test filed under Mus musculus [2], 10%; with Raji [3], 68.1%; in the test with Raji [4], 31.6%; in the test listed under Mus musculus [5] it was 0%; with Raji [6] it was 96.3%. Moreover, the IC50 in test [7] is given as 323 molar ratio.
As for `COC(=O)CC[C@]1(C)[C@H]2CC[C@@H]3[C@H]4[C@H](C(C)C)CC[C@]4(C(=O)NCCCCCCCNC(C)=O)CC[C@@]3(C)[C@]2(C)CC[C@H]1C(C)COC(C)=O` (stereo partly drawn), the Activity is 7.8% in the test with Raji [1], 79.4% in the test on Raji [3], 56% in the test with Raji [4] and 100% with Raji [6]. Moreover, the IC50 in test [7] was determined as 490 molar ratio.
On to `C=C(C)[C@@H]1CC[C@]2(C)[C@H](CC[C@@H]3[C@H]4[C@H](C(C)C)CC[C@]4(C(=O)NCCCCCCCNC(C)=O)CC[C@]32C)[C@@]1(C)CCC(=O)OC`, for which the Activity is 7.1% with Raji [1], 77.2% in the test with Raji [3], 54.4% in the test with Raji [4] and 100% in the test on Raji [6]. Besides, in test [7], the IC50 is on record as 479 molar ratio.
In the case of `CC(=O)NCCCCCCCNC(=O)[C@]12CC[C@@H](C(C)C)[C@@H]1[C@H]1CC[C@@H]3[C@@](C)(CCC(=O)O)[C@H](C(C)CO)CC[C@@]3(C)[C@]1(C)CC2` (stereo partly drawn), the Activity stood at 6.6% in the test on Raji [1], 77.5% in the test with Raji [3], 52.1% with Raji [4] and 100% in the test on Raji [6]. Besides, the IC50 in test [7] worked out at 471 molar ratio.
In the case of `C=C(C)[C@@H]1CC[C@]2(C)[C@H](CC[C@@H]3[C@H]4[C@H](C(C)C)CC[C@]4(C(=O)O)CC[C@]32C)[C@@]1(C)CCC(=O)OC`, the Activity with Raji [1] was 0%; in the test on Raji [3], 66.9%; in the test on Raji [4] it was 29.1%; in the test on Raji [6] it was 94.2%. Moreover, the IC50 in test [7] was determined as 311 molar ratio.
Regarding `CC(=O)NCCCCCCCNC(=O)[C@]12CC[C@@H](C(C)C)[C@@H]1[C@H]1CC[C@@H]3[C@@]4(C)CCC(=O)OC(C)(C)[C@@H]4CC[C@@]3(C)[C@]1(C)CC2`, the Activity in the test with Raji [1] turned out to be 15.3%; in the test with Raji [3] it was 83.2%; in the test with Raji [4], 61.4%; with Raji [6], 100%. Also, in test [7], the IC50 is 523 molar ratio.
